IMP-1 inhibitor = IMP-1 metallo-beta-lactamase inhibitors, primary screen, biochemical, epi-absorbance readout, Pseudomonas aeruginosa enzyme; inhibition, % at 5.6 µM; 290,000 tested, 0.45% active; purified IMP-1, nitrocefin hydrolysis, epi-absorbance fluorescence;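 active = inhibition above the mean plus 3 SD of all compounds in the same screening run, cut at about 4.5% in these data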;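 note: 0% = IMP-1 with DMSO and 100% = DMSO wells lacking enzyme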
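Test system: recombinant IMP-1 enzyme, purified / Medium: HEPES buffer pH 7.1 with ZnSO4 and Brij 35 / Doses: single dose, 5.6 µM / Times: 25 °C, 15 min preincubation, 25 min reaction / Detection: Epi-absorbance via hydrolysed-nitrocefin quenching of white-plate fluorescence, 480/530 nm, EDTA stop / Evaluation: percent inhibition from optical density relative to buffer-blank wells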
PfM18AAP inh-1 = PfM18AAP inhibitors, malaria aminopeptidase, primary screen, biochemical, QFRET, recombinant enzyme; M18 aspartyl aminopeptidase (Plasmodium falciparum 3D7); H-Glu-NHMec fluorogenic cleavage; inhibition, % at 7.35 µM; 290,000 tested, 1.2% active; AID 1822, 2009;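 active = inhibition above the campaign mean inhibition over all tested compounds plus 3 SD, cut at about 28% in these data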;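 note: 0% = plate median of test compound wells and 100% = 2 mM ZnCl2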
VIM-2 inh = VIM-2 metallo-beta-lactamase inhibitors, primary screen, biochemical, epi-absorbance readout, Pseudomonas aeruginosa enzyme; inhibition, % at 5.6 µM; purified VIM-2, nitrocefin hydrolysis, epi-absorbance fluorescence; 290,000 tested, 0.89% active;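 active = inhibition above the mean of all tested compounds plus 3 SD, cutoff set per screening run, cut at about 7.5% in these data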;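 note: red hydrolysis product quenches plate fluorescence so inhibitors raise well fluorescence; 0% = enzyme with DMSO and 100% = DMSO without enzyme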
CTSL1 counter-1 = Fasciola hepatica cathepsin L1 inhibitors, primary screen, counter-screen for PFM18AAP inhibitor project, biochemical, QFRET, fluorogenic peptide substrate; recombinant F. hepatica cathepsin L1, Z-Leu-Arg-MCA fluorescence; inhibition, % at 5.96 µM; 300,000 tested, 0.49% active;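 active = inhibition above the mean of all tested compounds plus 3 SD, set per screening campaign, cut at about 17% in these data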;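 note: 0% = plate median of test compound wells and 100% = 1 µM Z-Phe-Ala-diazomethylketone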
PfM18AAP inh-2 = PfM18AAP inhibitors, malaria aminopeptidase, confirmation, biochemical, QFRET, recombinant enzyme, triplicate; shares compounds with PfM18AAP inh-1; H-Glu-NHMec fluorogenic cleavage; inhibition, % at 7.35 µM; 2,400 tested, 28% active; AID 2170, 2009;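 active = mean inhibition over replicate wells above the hit cutoff set for the earlier primary screen, cut at about 29% in these data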;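 note: 0% = median of test compound wells and 100% = 2 mM ZnCl2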
CTSL1 counter-2 = cathepsin L1 inhibitors, retest, confirmation, counter-screen for PFM18AAP inhibitor project, biochemical, QFRET, triplicate; shares compounds with PfM18AAP inh-1; purified cathepsin L1, Z-Leu-Arg-MCA fluorescence; inhibition, % at 5.96 µM; 2,400 tested, under 10 active;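 active = average inhibition across replicates above the hit cutoff set in the earlier primary screen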;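 note: 0% = median of test compound wells and 100% = Z-Phe-Ala-diazomethylketone 1 µM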
Target sequence (P07711 whole entry, looked up): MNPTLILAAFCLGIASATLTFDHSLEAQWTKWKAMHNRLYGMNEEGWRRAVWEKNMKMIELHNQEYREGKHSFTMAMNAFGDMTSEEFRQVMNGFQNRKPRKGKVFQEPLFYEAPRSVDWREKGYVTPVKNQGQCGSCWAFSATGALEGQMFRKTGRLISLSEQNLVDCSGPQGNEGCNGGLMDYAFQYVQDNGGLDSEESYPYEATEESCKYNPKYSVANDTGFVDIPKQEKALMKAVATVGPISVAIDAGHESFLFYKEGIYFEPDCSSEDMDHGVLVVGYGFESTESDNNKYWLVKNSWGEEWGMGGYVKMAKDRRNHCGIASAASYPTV
* = called active by the depositor; . = no result given. Most compounds without a hit are left out; they make up all but 2.7% or so of the library.

SMILES | IMP-1 inhibitor | PfM18AAP inh-1 | VIM-2 inh | CTSL1 counter-1 | PfM18AAP inh-2 | CTSL1 counter-2
CCCNC(=O)c1ccc(-c2nn(C)c(=O)c3ccccc23)cc1 | -2 | -2 | 3 | 7 | . | .
COc1cnn(-c2ccccc2)c(=O)c1SCc1ccc(Cl)cc1Cl | 0 | 36* | 1 | 2 | -30 | -4
O=C(NNC(=O)c1ccccc1Cl)c1cccs1 | -1 | -2 | -2 | 3 | . | .
O=C(CSc1nnc(C2CC2)n1Cc1ccccc1)N1CCN(S(=O)(=O)c2ccccc2)CC1 | -1 | 3 | -1 | -1 | . | .
Cc1ccc(C)c(S(=O)(=O)Nc2ccc(O)c(Sc3ncn[nH]3)c2)c1 | -2 | 39* | -3 | 1 | 15 | 1
Cc1cc(NC(=O)c2ccc(Cl)cc2Cl)no1 | -5 | 0 | -1 | 0 | . | .
C/C(=N\N1C(=O)CSC1=S)c1ccc(Br)cc1 | -3 | 50* | 1 | -5 | 10 | 5
O=C(O)c1ccccc1-c1ccccc1C(=O)NCCCO | 0 | -2 | -1 | -3 | . | .
CCC(=O)Nc1ccc(NC(=O)c2cccc3c(Br)cccc23)cc1 | -2 | 45* | -2 | 0 | -30 | 1
CCNC(=S)NNC(=O)c1ccc(OC)cc1 | -3 | 33* | -5 | 2 | 10 | 0
O=C(CC(c1ccccc1)C1CCCCC1=O)c1ccco1 (configuration not stated) | 1 | 0 | -3 | 4 | . | .
COc1ccc(/C(=N\Nc2ccccc2C(=O)O)c2ccccc2)cc1 | -3 | 38* | -2 | -1 | -12 | 0
O=C(CNC(=O)c1ccco1)N/N=C/c1cc(Br)ccc1O | -2 | 10 | -1 | 0 | . | .
O=C(/C=C/c1c(F)cccc1Cl)c1ccc(O)cc1 | -2 | -2 | -1 | 1 | . | .
N#Cc1c(N)oc(-c2ccc3c(c2)OCO3)c1-c1ccc2c(c1)OCO2 | -5 | 48* | -2 | -3 | 16 | -2
COc1ccc(Cn2c(-c3ccco3)nc3c(c(=O)c4ccccc4n3C)c2=O)cc1 | -4 | -11 | 2 | 2 | . | .
Cc1cccc(NC(=O)CSc2nc3[nH]ncc3c(=O)n2-c2ccccc2)c1 | -3 | 36* | -3 | 1 | -2 | 3
CCCN1CCN(C(=S)Nc2ccc(S(N)(=O)=O)cc2)CC1 | -2 | 9 | -2 | 3 | . | .
CN=c1scc(-c2ccco2)n1/N=C/c1ccc(O)c(O)c1 | -1 | 59* | -1 | . | 51* | 2
O=C(Nc1cccc2c1[nH]c1ccccc12)C(F)(F)F | -1 | 0 | -2 | -5 | . | .
CC(=Nc1ccc(O)cc1)c1sc2ccccc2c1O | -1 | 55* | 3 | 3 | -39 | 3
CCN(CC)C(=S)SCC(=O)Nc1ccc(S(N)(=O)=O)cc1 | -2 | 4 | -2 | -4 | . | .
Cn1cccc1/C=N/n1cnnc1 | -2 | 3 | -1 | 0 | . | .
CC(C)Sc1ncc(S(=O)(=O)c2ccccc2)c(=O)[nH]1 | -2 | 1 | -2 | 0 | . | .
c1ccc(C(c2ccccc2)c2noc(CN3CCC(c4ccncc4)CC3)n2)cc1 | 1 | -14 | 0 | -3 | . | .
SMILES | IMP-1 inhibitor | PfM18AAP inh-1 | VIM-2 inh | CTSL1 counter-1 | PfM18AAP inh-2 | CTSL1 counter-2
CCOC(=O)C(NC(=O)N(C)C)(Nc1sc(C)c(CC)c1C#N)C(F)(F)F (configuration not stated) | -2 | 49* | -6 | -5 | 1 | -2
O=c1c2ccccc2n2c(=S)[nH]nc2n1-c1ccccc1 | 0 | 45* | -1 | 2 | 19 | -5
COc1ccc(-n2c(O)c(/C=N/n3cnnc3)c3ccccc3c2=O)cc1 | -1 | 67* | 0 | -1 | 74* | 5
Oc1ccc(O)c(Cc2nc3ccccc3[nH]2)c1 | -3 | 44* | -4 | -6 | 71* | -6
Cc1cc(N/N=C/c2ccc(O)c(C)c2O)nc(-c2ccccc2O)n1 | -3 | 44* | -4 | 3 | 38* | 4
CCOC(=O)N1CCN(C(=O)CSc2ccc(C(F)(F)F)cc2[N+](=O)[O-])CC1 | -3 | 6 | -2 | -2 | . | .
CCN(CC)CCCNC(=O)c1cc2c(-c3cccc(OC)c3)nn(C)c2s1 | -5 | -2 | 8 | -3 | . | .
O=C(Cc1ccc(F)cc1)Nc1ccccc1N1CCCC1 | -2 | 33* | -3 | 16 | -30 | -5
CC(/C=N/n1cnnc1)=C\c1ccco1 | -3 | 55* | -4 | 0 | -7 | 2
O=C(NCCNc1ccc([N+](=O)[O-])cc1)c1ccccc1F | 0 | -8 | 1 | 11 | . | .
N#CCC(=O)N/N=C1\CCCCC1C1CCCCC1 (configuration not stated) | -1 | 44* | -2 | -5 | -29 | -6
Cc1cccc(OCC(O)Cn2c(N3CCCCC3)nc3c2c(=O)n(C)c(=O)n3C)c1 (configuration not stated) | -2 | -4 | -1 | -1 | . | .
COC(=O)c1ccccc1CSc1nsc(/C=C/N(C)C)c1C#N | -3 | 48* | -2 | -5 | 6 | 2
Cc1cc(C)n(CC(=O)Nc2ccc3c(c2)OCO3)c(=O)c1C#N | . | . | . | -1 | . | .
COc1cc(OC)c(NC(=O)Cn2cnc3sc(C)c(S(=O)(=O)N4CCOCC4)c3c2=O)cc1Cl | -2 | -2 | -4 | 0 | . | .
O=C(O)CCC(=O)NNc1nc2ccccc2nc1-c1ccccc1 | -1 | -4 | -1 | 3 | . | .
O=C(NNC(=O)c1ccc2ccccc2c1O)NC1CCCCC1 | -1 | 49* | -4 | . | 7 | -1
CCN1C(=O)[C@H]2[C@@H](c3ccc(-c4ccccc4)cc3)N3CCCC[C@@]3(C(=O)OC)[C@H]2C1=O | . | . | . | 9 | . | .
Cc1cc(=O)oc2cc(OCC(=O)NCc3ccncc3)ccc12 | -3 | 3 | 2 | -2 | . | .
Cc1cc(C)c2c(=O)n(CC(=O)NCCCN3CCN(c4ccccc4F)CC3)sc2n1 | -3 | 47* | 0 | 2 | -9 | 0
COCCCNC(=S)NNC(=O)c1ccoc1C | -3 | 33* | -3 | -1 | -8 | -1
CC[n+]1c(C)sc2c3ccsc3ccc21 | -1 | 55* | 1 | -1 | 9 | 6
CCOC(=O)N1CCC(NC(=O)c2ccc3c(c2)sc2nc(-c4ccccc4)cn23)CC1 | 0 | 40* | 2 | 3 | -17 | 0
Cc1ccc(/C=N/n2c(-c3ccc(Cl)cc3)n[nH]c2=S)o1 | -3 | 32* | -5 | 5 | -24 | 3
Cc1nc2ccccc2n1Cc1ccc(Cl)cc1 | -1 | 2 | -1 | -1 | . | .
CNc1nc(NN)nc(Nc2ccccc2)n1 | -5 | 33* | -4 | 0 | 4 | 1
